Results as given in ChEMBL document CHEMBL4052595, “Application of Residual Dipolar Couplings and Selective Quantitative NOE to Establish the Structures of Tetranortriterpenoids from Xylocarpus rumphii” (J Nat Prod, 2017).
Calls of active or inactive are those of the source.

Key:
Type in all cases: functional, cell-based
[1] = test system: MOLT-4; assay: Growth inhibition of human MOLT4 cells at 10^-5 M incubated for 48 hrs by sulforhodamine B assay
Outline: (§1)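 Run in the NCI59 one-dose cell-line screen, with each compound tested at a single concentration of 1 × 10−5 M.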

[2] = test system: EKVX; assay: Growth inhibition of human EKVX cells at 10^-5 M incubated for 48 hrs by sulforhodamine B assay; outline: as §1
[3] = test system: HOP-62; assay: Growth inhibition of human HOP62 cells at 10^-5 M incubated for 48 hrs by sulforhodamine B assay; outline: as §1
[4] = test system: NCI-H522; assay: Growth inhibition of human NCI-H522 cells at 10^-5 M incubated for 48 hrs by sulforhodamine B assay; outline: as §1
[5] = test system: SK-MEL-2; assay: Growth inhibition of human SK-MEL-2 cells at 10^-5 M incubated for 48 hrs by sulforhodamine B assay; outline: as §1
[6] = test system: NCI/ADR-RES; assay: Growth inhibition of human NCI/ADR-RES cells at 10^-5 M incubated for 48 hrs by sulforhodamine B assay; outline: as §1
[7] = test system: RPMI-8226; assay: Growth inhibition of human RPMI8226 cells at 10^-5 M incubated for 48 hrs by sulforhodamine B assay; outline: as §1
[8] = test system: IGROV-1; assay: Growth inhibition of human IGROV1 cells at 10^-5 M incubated for 48 hrs by sulforhodamine B assay; outline: as §1
[9] = test system: K562; assay: Growth inhibition of human K562 cells at 10^-5 M incubated for 48 hrs by sulforhodamine B assay; outline: as §1
[10] = test system: A549; assay: Growth inhibition of human A549/ATCC cells at 10^-5 M incubated for 48 hrs by sulforhodamine B assay; outline: as §1
[11] = test system: T47D; assay: Growth inhibition of human T47D cells at 10^-5 M incubated for 48 hrs by sulforhodamine B assay
Outline: (§2)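 Tested at a single concentration of 1 × 10−5 M as part of the NCI59 cell-line one-dose screen.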

[12] = test system: HL-60(TB); assay: Growth inhibition of human HL-60(TB) cells at 10^-5 M incubated for 48 hrs by sulforhodamine B assay
Outline: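 Run in the NCI59 cell-line one-dose screen, with each compound tested at a single concentration of 1 × 10−5 M.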

[13] = test system: NCI-H226; assay: Growth inhibition of human NCI-H226 cells at 10^-5 M incubated for 48 hrs by sulforhodamine B assay; outline: as §1
[14] = test system: NCI-H23; assay: Growth inhibition of human NCI-H23 cells at 10^-5 M incubated for 48 hrs by sulforhodamine B assay; outline: as §1
[15] = test system: ACHN; assay: Growth inhibition of human ACHN cells at 10^-5 M incubated for 48 hrs by sulforhodamine B assay; outline: as §1
[16] = test system: 786-0; assay: Growth inhibition of human 786-0 cells at 10^-5 M incubated for 48 hrs by sulforhodamine B assay; outline: as §1
[17] = test system: CCRF-CEM; assay: Growth inhibition of human CCRF-CEM cells at 10^-5 M incubated for 48 hrs by sulforhodamine B assay; outline: as §1
[18] = test system: UO-31; assay: Growth inhibition of human UO31 cells at 10^-5 M incubated for 48 hrs by sulforhodamine B assay; outline: as §2
[19] = test system: OVCAR-4; assay: Growth inhibition of human OVCAR4 cells at 10^-5 M incubated for 48 hrs by sulforhodamine B assay; outline: as §1
[20] = test system: OVCAR-8; assay: Growth inhibition of human OVCAR8 cells at 10^-5 M incubated for 48 hrs by sulforhodamine B assay; outline: as §1
[21] = test system: COLO 205; assay: Growth inhibition of human COLO205 cells at 10^-5 M incubated for 48 hrs by sulforhodamine B assay; outline: as §1
[22] = test system: CAKI-1; assay: Growth inhibition of human Caki1 cells at 10^-5 M incubated for 48 hrs by sulforhodamine B assay; outline: as §1
[23] = test system: U-251; assay: Growth inhibition of human U251 cells at 10^-5 M incubated for 48 hrs by sulforhodamine B assay; outline: as §2
[24] = test system: NCI-H460; assay: Growth inhibition of human NCI-H460 cells at 10^-5 M incubated for 48 hrs by sulforhodamine B assay; outline: as §1
[25] = test system: SF-295; assay: Growth inhibition of human SF295 cells at 10^-5 M incubated for 48 hrs by sulforhodamine B assay; outline: as §1
[26] = test system: HT-29; assay: Growth inhibition of human HT-29 cells at 10^-5 M incubated for 48 hrs by sulforhodamine B assay; outline: as §1
[27] = test system: BT-549; assay: Growth inhibition of human BT549 cells at 10^-5 M incubated for 48 hrs by sulforhodamine B assay; outline: as §1
[28] = test system: SK-MEL-5; assay: Growth inhibition of human SK-MEL-5 cells at 10^-5 M incubated for 48 hrs by sulforhodamine B assay; outline: as §1
[29] = test system: MCF7; assay: Growth inhibition of human MCF7 cells at 10^-5 M incubated for 48 hrs by sulforhodamine B assay; outline: as §1
[30] = test system: M14; assay: Growth inhibition of human M14 cells at 10^-5 M incubated for 48 hrs by sulforhodamine B assay; outline: as §1
[31] = test system: SF-268; assay: Growth inhibition of human SF268 cells at 10^-5 M incubated for 48 hrs by sulforhodamine B assay; outline: as §1
[32] = test system: SN12C; assay: Growth inhibition of human SN12C cells at 10^-5 M incubated for 48 hrs by sulforhodamine B assay; outline: as §1
[33] = test system: MDA-MB-435; assay: Growth inhibition of human MDA-MB-435 cells at 10^-5 M incubated for 48 hrs by sulforhodamine B assay; outline: as §1
[34] = test system: HOP-92; assay: Growth inhibition of human HOP92 cells at 10^-5 M incubated for 48 hrs by sulforhodamine B assay; outline: as §1
[35] = test system: HCC 2998; assay: Growth inhibition of human HCC2998 cells at 10^-5 M incubated for 48 hrs by sulforhodamine B assay; outline: as §1
[36] = test system: RXF 393; assay: Growth inhibition of human RXF393 cells at 10^-5 M incubated for 48 hrs by sulforhodamine B assay; outline: as §1
[37] = test system: HCT-116; assay: Growth inhibition of human HCT116 cells at 10^-5 M incubated for 48 hrs by sulforhodamine B assay; outline: as §1
[38] = test system: LOX IMVI; assay: Growth inhibition of human LOXIMVI cells at 10^-5 M incubated for 48 hrs by sulforhodamine B assay; outline: as §1
[39] = test system: SNB-75; assay: Growth inhibition of human SNB75 cells at 10^-5 M incubated for 48 hrs by sulforhodamine B assay; outline: as §1
[40] = test system: SK-OV-3; assay: Growth inhibition of human SKOV3 cells at 10^-5 M incubated for 48 hrs by sulforhodamine B assay; outline: as §1
[41] = test system: OVCAR-3; assay: Growth inhibition of human OVCAR3 cells at 10^-5 M incubated for 48 hrs by sulforhodamine B assay; outline: as §1
[42] = test system: KM12; assay: Growth inhibition of human KM12 cells at 10^-5 M incubated for 48 hrs by sulforhodamine B assay; outline: as §1
[43] = test system: UACC-257; assay: Growth inhibition of human UACC257 cells at 10^-5 M incubated for 48 hrs by sulforhodamine B assay; outline: as §2
[44] = test system: SK-MEL-28; assay: Growth inhibition of human SK-MEL-28 cells at 10^-5 M incubated for 48 hrs by sulforhodamine B assay; outline: as §1
[45] = test system: DU-145; assay: Growth inhibition of human DU145 cells at 10^-5 M incubated for 48 hrs by sulforhodamine B assay; outline: as §1
[46] = test system: SW-620; assay: Growth inhibition of human SW620 cells at 10^-5 M incubated for 48 hrs by sulforhodamine B assay; outline: as §2
[47] = test system: A498; assay: Growth inhibition of human A498 cells at 10^-5 M incubated for 48 hrs by sulforhodamine B assay; outline: as §1
[48] = test system: SR; assay: Growth inhibition of human SR cells at 10^-5 M incubated for 48 hrs by sulforhodamine B assay; outline: as §1
[49] = test system: MDA-MB-231; assay: Growth inhibition of human MDA-MB-231 cells at 10^-5 M incubated for 48 hrs by sulforhodamine B assay; outline: as §1
[50] = test system: TK-10; assay: Growth inhibition of human TK10 cells at 10^-5 M incubated for 48 hrs by sulforhodamine B assay; outline: as §2
[51] = test system: PC-3; assay: Growth inhibition of human PC3 cells at 10^-5 M incubated for 48 hrs by sulforhodamine B assay; outline: as §1
[52] = test system: SNB-19; assay: Growth inhibition of human SNB19 cells at 10^-5 M incubated for 48 hrs by sulforhodamine B assay; outline: as §1
[53] = test system: OVCAR-5; assay: Growth inhibition of human OVCAR5 cells at 10^-5 M incubated for 48 hrs by sulforhodamine B assay; outline: as §1
[54] = test system: UACC-62; assay: Growth inhibition of human UACC62 cells at 10^-5 M incubated for 48 hrs by sulforhodamine B assay; outline: as §2
[55] = test system: SF-539; assay: Growth inhibition of human SF539 cells at 10^-5 M incubated for 48 hrs by sulforhodamine B assay; outline: as §1
[56] = test system: Hs-578T; assay: Growth inhibition of human Hs 578T cells at 10^-5 M incubated for 48 hrs by sulforhodamine B assay; outline: as §1
[57] = test system: NCI-H322M; assay: Growth inhibition of human NCI-H322M cells at 10^-5 M incubated for 48 hrs by sulforhodamine B assay; outline: as §1
[58] = test system: HCT-15; assay: Growth inhibition of human HCT15 cells at 10^-5 M incubated for 48 hrs by sulforhodamine B assay; outline: as §1

Measured: growth inhibition (GI)

CC[C@H](C)C(=O)O[C@@H]1[C@@H]2[C@@H](OC(=O)C(C)C)[C@@]34O[C@]2(O)[C@@](C)([C@@H](CC(=O)OC)C1(C)C)[C@H]3CC[C@]1(C)C4=CC(=O)O[C@H]1c1ccoc1
inactive: all assays above
